Bioassay records: PubChem BioAssay, Broad Institute
Rows were chosen to be rich in hits. Some 2.2% of all compounds tested hit in one or more screens of this group.
SIRT5 block = blocks human SIRT5 desuccinylation of peptide. Purified SirT5, succinyl-peptide AMC, trypsin-coupled fluorescence. inhibition, % at 15 µM. 330,000 compounds, 1.1% hits. AID 652115; in the data active means inhibition above about 15%; inconclusive means no clear call, values can overlap the other calls
Target sequence (Q9NXA8 whole entry, looked up): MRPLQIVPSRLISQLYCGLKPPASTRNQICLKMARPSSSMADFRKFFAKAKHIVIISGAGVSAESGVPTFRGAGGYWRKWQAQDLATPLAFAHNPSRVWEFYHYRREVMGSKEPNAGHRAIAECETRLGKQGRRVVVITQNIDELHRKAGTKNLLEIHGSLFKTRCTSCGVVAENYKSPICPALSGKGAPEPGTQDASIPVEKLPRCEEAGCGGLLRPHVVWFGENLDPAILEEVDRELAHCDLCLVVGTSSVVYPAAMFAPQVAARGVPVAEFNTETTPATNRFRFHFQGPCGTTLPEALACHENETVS
ERAP1 HTS inh = blocks human ERAP1 aminopeptidase activity | 340,000 compounds, 0.15% hits | Q9NZ08 | inhibition, % at 10.7 µM | recombinant ERAP1, Leu-AMC fluorescence, 60 min;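 active means mean replicate inhibition of at least 30%, or all replicates individually reaching that 30% level; inactive means mean below 30% and not every replicate reaching it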
FN deposit inh = fibronectin deposition inhibition | AH1F fibroblasts, Alexa488-fibronectin deposition fluorescence, overnight | inhibition, % at 12.6 µM | 350,000 compounds, 0.086% hits | AID 743247;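 active means mean inhibition across replicates of 30% or more, regardless of how many single replicates reach that level; inconclusive means mean under 30% yet at least half of replicates reach 30%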
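test system = AH1F fibroblasts assembling fluorescent fibronectin matrix | quantity = 10000 AH1F cells per well | buffer or medium = DMEM plus 2% serum, read in PBS | doses = single dose, pinned | incubation = 1 h cell attachment, overnight exposure to compound and label | detection = fluorescence at 485 nm excitation, 525 nm emission | read-out basis = inhibition from reduced deposited-fibronectin fluorescence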
FGF22 binding-1 = shifts melting point of recombinant human FGF22 | Q9HCT0 | recombinant FGF22 thermal shift, SYPRO orange fluorescence; percent of sucrose octasulfate shift, DMSO zero | activity (Tm shift, normalised), % at 9.99 µM | 340,000 compounds, 1.5% hits | AID 651658;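 active means mean Tm shift, scaled 0 neutral to 100 positive control, at about 1.3% or above, every replicate too, limit read from the data; inconclusive means no clear call, values can overlap the other calls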
Target sequence (Q9HCT0 whole entry, looked up): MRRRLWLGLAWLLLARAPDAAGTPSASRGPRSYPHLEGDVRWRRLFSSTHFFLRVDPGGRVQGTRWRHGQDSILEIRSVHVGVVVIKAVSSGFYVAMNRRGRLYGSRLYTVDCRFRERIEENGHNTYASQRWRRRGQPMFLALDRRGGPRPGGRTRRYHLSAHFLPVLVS
PGC1a acetyl inh = lowers PGC1a acetylation signal in U2OS cells | AlphaScreen anti-acetyl-lysine; with virally co-expressed GCN5 acetyltransferase | inhibition, % at 15.6 µM | 350,000 compounds, 0.17% hits | AID 651687;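 active means every replicate shows inhibition of at least 40%; inconclusive means mean inhibition at least 40% but some replicate below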
FGF22 binding-2 = binders of human FGF22 by thermal shift; shares compounds with FGF22 binding-1; thermal shift activity, °C (ΔTm) at 38 µM; 1,000 compounds, 2% hits; recombinant FGF22 thermal shift, SYPRO orange fluorescence;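 active means fitted rise in melting shift crosses a set limit at or below the top valid dose tested; inconclusive means flat fit at mid-level activity, or a poor quality fit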
TSA no protein = compound-only SYPRO artifact for FGF22 binders | shares compounds with FGF22 binding-1 | compound-only SYPRO orange thermal shift counter-screen, no protein | AC50, µM (series often up to 38 µM) | 1,000 compounds, 2% hits | AID 743019;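 active means rising signal whose fitted curve reaches the 0.54 level within the top valid dose, showing a melting point, actives reach about 13 µM in these data; inactive means the rest, including activity in the opposite direction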; further: value is where the raw curve crosses a fixed level and not half-maximal
Large screens that a line does not name were inactive (follow-up assays come after a bar, where shown).

CC(=O)Nc1ccc(C(=O)OCc2ccc(Cl)cc2)cc1	none (no result: SIRT5 block, ERAP1 HTS inh, FGF22 binding-1)
C/C=C/c1ccc2c(c1)O[C@@H](CN(C)C(=O)Nc1ccc(F)cc1)[C@@H](C)CN([C@H](C)CO)S2(=O)=O	none (no result: FN deposit inh, FGF22 binding-1) | FGF22 binding-2 inactive | TSA no protein inactive
COc1ccccc1C(=O)N1C[C@H]2[C@@H](c3ccccc31)[C@H](CO)N2C(=O)C1CCCCC1	FGF22 binding-1 1.7 (no result: FN deposit inh) | FGF22 binding-2 inactive | TSA no protein inactive
COc1ccc(NC(=O)Nc2ccc3c(c2)C(=O)N([C@H](C)CO)C[C@@H](C)[C@H](CN(C)S(=O)(=O)c2ccccc2)O3)cc1	none (no result: FN deposit inh)
C[C@@H]1CN([C@H](C)CO)S(=O)(=O)c2ccc(-c3ccc(F)cc3)cc2O[C@@H]1CN(C)C(=O)Nc1ccccc1F	FGF22 binding-1 1.8 (no result: FN deposit inh) | FGF22 binding-2 inactive | TSA no protein inactive
COc1ccc(C(C)(NC(C)=O)c2nc(-c3ccncc3)cs2)cc1 (stereo not given)	FGF22 binding-1 18 (no result: SIRT5 block) | FGF22 binding-2 inactive | TSA no protein inactive
C/C=C/c1ccc2c(c1)O[C@@H](CN(C)Cc1cccnc1)[C@@H](C)CN([C@@H](C)CO)S2(=O)=O	none (no result: FN deposit inh)
Cc1nn(C)cc1NC(=O)C[C@H]1CC[C@H]2[C@H](COc3ccc(NC(=O)Nc4cccc(Cl)c4)cc3C(=O)N2C)O1	none
CO[C@H]1CN(C)C(=O)c2ccc(NS(=O)(=O)c3cn(C)cn3)cc2OC[C@@H](C)N(C)C[C@H]1C	none
COC(=O)[C@]1(Cc2ccccc2)N[C@H](CN(C)S(=O)(=O)c2ccc(C)cc2)[C@@H]2C(=O)N(Cc3ccccc3)C(=O)[C@@H]21	FGF22 binding-1 1.4 | FGF22 binding-2 inactive | TSA no protein inactive
COCC(=O)N1[C@H](CO)[C@H]2c3ccccc3NC[C@H]21	FGF22 binding-1 15 | FGF22 binding-2 inactive | TSA no protein inactive
C[C@@H]1CCCCO[C@@H](CN(C)CC2CC2)[C@H](C)CN([C@@H](C)CO)C(=O)c2cc(NC(=O)c3ccncc3)ccc2O1	none (no result: FN deposit inh)
C[C@@H]1CN([C@H](C)CO)C(=O)c2cccc(NS(=O)(=O)c3ccccc3)c2O[C@H]1CN(C)C(=O)Nc1ccc(F)cc1	none (no result: FN deposit inh)
CCCCOC(=O)Cn1c(=O)n(CC(=O)OCCCC)c2ccccc21	none (no result: SIRT5 block, ERAP1 HTS inh, FN deposit inh, FGF22 binding-1)
CCN1[C@H](C(=O)Nc2ccccc2)[C@@H](CO)[C@@H]2Cn3c(ccc(-c4ccc(F)cc4)c3=O)[C@@H]21	none (no result: FN deposit inh, FGF22 binding-1, PGC1a acetyl inh)
COc1cccc(CNC(=O)C2(C)CCCCN2C)c1 (stereo not given)	FGF22 binding-1 2.6 | FGF22 binding-2 inactive | TSA no protein inactive
COCC(=O)N1C[C@@H]2[C@H](c3ccccc31)[C@H](CO)N2C(=O)c1ccccc1F	FGF22 binding-1 1.7 | FGF22 binding-2 inactive | TSA no protein inactive
COc1cccc(NC(=O)N(C)C[C@H]2Oc3cc(-c4ccccc4F)ccc3S(=O)(=O)N([C@H](C)CO)C[C@H]2C)c1	SIRT5 block 16, FGF22 binding-1 2.3 | FGF22 binding-2 inactive | TSA no protein 11µM
COc1ccc(CN(C)C[C@@H]2Oc3ccc(NC(=O)Nc4ccc(C(F)(F)F)cc4)cc3C(=O)N([C@H](C)CO)C[C@@H]2C)cc1	none
C[C@@H]1CN([C@@H](C)CO)C(=O)c2cc(NC(=O)Nc3ccc(C(F)(F)F)cc3)ccc2O[C@@H]1CN(C)C(=O)Nc1ccc(F)cc1	none (no result: FN deposit inh)
CCc1ccc(NC(=O)COc2coc(CN3CCN(c4ccccc4)CC3)cc2=O)cc1	FGF22 binding-1 2.6 | FGF22 binding-2 inactive | TSA no protein inactive
COc1cccc(NC(=O)N(C)C[C@@H]2Oc3cc(-c4ccccc4F)ccc3S(=O)(=O)N([C@@H](C)CO)C[C@@H]2C)c1	FGF22 binding-1 2.1 | FGF22 binding-2 inactive | TSA no protein inactive
O=C(c1cccc(F)c1)N1C[C@@H]2[C@H](c3ccccc31)[C@H](CO)N2C(=O)C1CCCCC1	FGF22 binding-1 66 (no result: FN deposit inh) | FGF22 binding-2 inactive | TSA no protein inactive
C[C@H](O)C#Cc1cnc2c(c1)C(=O)N([C@H](C)CO)C[C@H](C)[C@H](CN(C)C(=O)Nc1ccc(C(F)(F)F)cc1)O2	none
